# Measurements reported in ChEMBL document CHEMBL1123550, “Synthesis and biological activity of benzothiazolo[3,2-a]quinolone antibacterial agents” (1986).
# What was measured:
# Streptococcus pyogenes = assay: The compound was tested in vitro for antibiotic activity against Streptococcus pyogenes 930
# Enterococcus faecium = assay: The compound was tested in vitro for antibiotic activity against […] ATCC 8043; assay type: functional
# Outline: (§1)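 Overnight cultures were grown in brain-heart infusion broth at 36 °C. The compound was diluted twofold in brain-heart infusion agar over a range of 200 to 0.005 µg/mL (final). Each plate received about 10⁴ organisms and was incubated at 36 °C for 18 h. The MIC was taken as the lowest concentration giving no visible growth.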
# Staphylococcus aureus [1] = assay: The compound was tested in vitro for antibiotic activity against Staphylococcus aureus ATCC 6538P; assay type: functional
# Outline: as §1
# Pseudomonas aeruginosa [2] = assay: Compound was tested in vitro for antibiotic activity against the bacteria Pseudomonas aeruginosa K799/WT; assay type: functional
# Outline: as §1
# Acinetobacter = assay: Compound was tested in vitro for antibiotic activity against the bacteria Acinetobacter sp. CMX669; assay type: functional
# Outline: as §1
# Klebsiella pneumoniae = assay: Compound was tested in vitro for antibiotic activity against the bacteria Klebsiella pneumoniae 8045; assay type: functional
# Outline: as §1
# [3] = system: Staphylococcus epidermidis; assay: The compound was tested in vitro for antibiotic activity against Staphylococcus epidermidis 3519; assay type: functional
# Outline: as §1
# Staphylococcus aureus [4] = assay: The compound was tested in vitro for antibiotic activity against Staphylococcus aureus 686B; assay type: functional
# Outline: as §1
# Escherichia coli = assay: Compound was tested in vitro for antibiotic activity against the bacteria Escherichia coli juhl; assay type: functional
# Outline: as §1
# Pseudomonas aeruginosa [5] = assay: Compound was tested in vitro for antibiotic activity against the bacteria Pseudomonas aeruginosa 5007; assay type: functional
# Outline: as §1
# Klebsiella aerogenes = assay: Compound was tested in vitro for antibiotic activity against bacteria Enterobacter aerogenes ATCC 13048; assay type: functional
# Outline: as §1
Compound,MIC (Streptococcus pyogenes) [µg/mL],MIC (Enterococcus faecium) [µg/mL],MIC (Staphylococcus aureus [1]) [µg/mL],MIC (Pseudomonas aeruginosa [2]) [µg/mL],MIC (Acinetobacter) [µg/mL],MIC (Klebsiella pneumoniae) [µg/mL],MIC [3] [µg/mL],MIC (Staphylococcus aureus [4]) [µg/mL],MIC (Escherichia coli) [µg/mL],MIC (Pseudomonas aeruginosa [5]) [µg/mL],MIC (Klebsiella aerogenes) [µg/mL]
CN1CCN(c2cc3c(cc2F)c(=O)c(C(=O)O)cn3-c2ccccc2)CC1,3.1,–,–,–,–,–,–,–,–,–,–
O=C(O)c1cn(-c2ccccc2)c2cc(N3CCNCC3)c(F)cc2c1=O,1.56,–,–,–,–,–,0.78,–,–,–,–
Cc1cccc(C)c1-n1cc(C(=O)O)c(=O)c2cc(F)c(N3CCN(C)CC3)cc21,> 100,–,–,–,–,–,–,–,–,–,–
CCn1cc(C(=O)O)c(=O)c2cc(F)c(N3CCNCC3)cc21 [NORFLOXACIN],3.1,–,–,–,–,–,–,–,–,–,–

# Results, then the compound that gave them:
MIC (Streptococcus pyogenes) [µg/mL],MIC (Enterococcus faecium) [µg/mL],MIC (Staphylococcus aureus [1]) [µg/mL],MIC (Pseudomonas aeruginosa [2]) [µg/mL],MIC (Acinetobacter) [µg/mL],MIC (Klebsiella pneumoniae) [µg/mL],MIC [3] [µg/mL],MIC (Staphylococcus aureus [4]) [µg/mL],MIC (Escherichia coli) [µg/mL],MIC (Pseudomonas aeruginosa [5]) [µg/mL],MIC (Klebsiella aerogenes) [µg/mL],Compound
3.1,6.2,0.39,> 100,0.1,1.56,0.39,0.39,6.2,> 100,12.5,CCC(=O)N1CCN(c2cc3c(cc2F)c(=O)c(C(=O)O)c2sc4ccccc4n23)CC1
50,–,–,–,–,–,–,–,–,–,–,Cc1ccccc1-n1cc(C(=O)O)c(=O)c2cc(F)c(N3CCN(C)CC3)cc21
0.78,0.78,0.39,1.56,0.39,0.2,0.39,0.39,0.2,1.56,0.78,O=C(O)c1c(=O)c2cc(F)c(N3CCNCC3)cc2n2c1sc1ccccc12
3.1,6.2,0.2,> 100,6.2,1.56,0.39,0.2,6.2,> 100,> 100,CC(=O)N1CCN(c2cc3c(cc2F)c(=O)c(C(=O)O)c2sc4ccccc4n23)CC1
1.56,1.56,0.39,6.2,0.39,0.39,0.78,0.39,0.78,6.2,1.56,CN1CCN(c2cc3c(cc2F)c(=O)c(C(=O)O)c2sc4ccccc4n23)CC1
